CXCR6 inh: blocks human CXCR6 beta-arrestin recruitment; actives 0.36% (n = 360,000); O00574; CHO-K1 PathHunter CXCR6 beta-arrestin, luminescence; inhibition, % at 20 µM; AID 602244; in the data active means inhibition above about 34%, passing the limit was not always enough;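 further: antagonist mode with CXCL16 agonist at 10 nM final; 0% = 10 nM CXCL16 with DMSO and 100% = unstimulated wells without agonist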
APJ ag: agonists of human APJ apelin receptor; P35414; CHO-K1 APJ PathHunter beta-arrestin, luminescence; 0% DMSO wells, 100% apelin; activation, % at 20 µM; actives 0.11% (n = 330,000); AID 2520;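 active means activation more than six SD over the plate average, tested at 20 µM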;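 further: 0% = DMSO alone and 100% = apelin-13 at 10 nM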
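Test system – PathHunter CHO-K1 APJ (AGTRL-1) beta-arrestin reporter cells · Input – 1000 cells/well · Compound – single test compound dose, 20 µM final, 1% DMSO · Times – compound stimulation 90 min at 25 °C, detection 60 min · Technique – beta-gal luminescence · Read-out basis – APJ–arrestin association signal · Control set – negative DMSO alone, positive Apelin-13 at 10 nM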
CCR6 antagonist: CCR6 (human) receptor antagonism. inhibition, % at 20 µM. AID 493098. actives 0.49% (n = 340,000). P51684. CHO-K1 CCR6 PathHunter beta-arrestin, luminescence, CCL20-stimulated;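 active means compounds whose inhibition of the agonist-driven luminescence signal at 20 µM reaches about 50%, limit read from the data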;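 further: cells stimulated with CCL20 at 14 nM final; plate controls were DMSO with CCL20 for no effect and DMSO without agonist for full effect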
APJ antag: APJ receptor antagonism; P35414; actives 0.32% (n = 330,000); inhibition, % at 20 µM; CHO-K1 APJ beta-arrestin complementation, luminescence;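 active means inhibition above about 40% at 20 µM, limit read from the data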;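 further: cells challenged with 10 nM apelin-13 agonist together with compound; plate controls were apelin-13 plus DMSO wells for no effect and DMSO wells lacking apelin-13 for full effect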
EBI2 antag: antagonists of human EBI2 receptor. EBI2 beta-arrestin recruitment, luminescence, 7a,25-OHC stimulated. inhibition, % at 5 µM. actives 0.81% (n = 360,000); in the data active means inhibition above about 38%;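 further: enzyme fragment complementation signal reports receptor beta-arrestin coupling in cells; 0% = agonist plus DMSO wells and 100% = wells without agonist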
Target sequence (P32249 whole entry, looked up, the tested form may be a part): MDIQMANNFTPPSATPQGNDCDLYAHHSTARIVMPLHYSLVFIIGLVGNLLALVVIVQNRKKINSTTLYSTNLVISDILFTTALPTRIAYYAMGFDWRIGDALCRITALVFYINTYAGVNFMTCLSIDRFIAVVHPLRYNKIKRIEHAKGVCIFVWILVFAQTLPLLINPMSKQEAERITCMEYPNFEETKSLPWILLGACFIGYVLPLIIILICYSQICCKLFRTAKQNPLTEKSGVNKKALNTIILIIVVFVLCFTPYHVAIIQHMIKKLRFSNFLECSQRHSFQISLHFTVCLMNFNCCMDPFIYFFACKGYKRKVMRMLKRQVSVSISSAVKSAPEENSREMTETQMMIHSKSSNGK
* hit, by the source's call; . = no result given. In the library only some 1.5% were active in any assay of this set; here they are far more common.

SMILES	CXCR6 inh	APJ ag	CCR6 antagonist	APJ antag	EBI2 antag
Cc1ccc(-c2nnc(SCC(=O)NC3CCS(=O)(=O)C3)nc2-c2ccc(C)cc2)cc1 (stereo not given)	12	2	2	-20	9
COC(=O)c1cc(=O)n(Cc2ccco2)c(=Nc2ccc(F)c(Cl)c2)s1	8	0	11	26	55*
NC(=S)N/N=C/c1ccc(C(F)(F)F)cc1	2	2	-6	2	-1
O=C1C=CC(=O)c2c(O)c(N3CCN(CCO)CC3)c(Cl)c(O)c21	66*	.	102*	.	-19
COc1ccc(-c2ccc(CN3C(CC(C)C)C(=O)N(Cc4cn(CCC5OCCO5)nn4)CCS3(=O)=O)cc2)cc1OC (stereo not given)	5	.	.	.	2
Cc1c(CCC(=O)O)c(=O)oc2cc3occ(-c4ccc(Br)cc4)c3cc12	-13	-4	4	9	-13
O=C(N/N=C/c1cc([N+](=O)[O-])ccc1O)c1cccc2cc[nH]c12	16	-5	27	8	63*
O=C(Cc1ccccc1)OCC(=O)c1cccc([N+](=O)[O-])c1	25	-8	34	-7	10
COc1ccc(OC)c2c1C(=O)C(Cl)=C(Cl)C2=O	102*	-3	105*	27	21
CC(C)N(C(=O)Cn1cc(S(=O)(=O)CC(=O)Nc2ccccc2)c2ccccc21)C(C)C	-6	3	12	39	4
CC(C)C[C@H](N)c1nnc(S(=O)(=O)Cc2ccc(F)cc2)o1	42*	-1	35	14	-9
COc1ccc2sc(-c3ccccc3OC)c(-c3ccc(OCCN(C)C)cc3)c2c1	-3	.	52*	.	-2
CN1C(=O)C(N=Nc2ccc([N+](=O)[O-])cc2)SC1=S (stereo not given)	45*	.	86*	.	-7
CCCc1nc(SCC(=O)NNC(=O)C2CCCCC2)c2ccccc2n1	-2	-2	-10	7	-6
O=c1ccc(-c2nc3ccccc3n2C(CCc2ccccc2)c2nc3ccccc3[nH]2)c[nH]1 (stereo not given)	.	.	.	.	-11
COc1ccc(S(=O)(=O)Oc2ccc3ccccc3c2)cc1	6	-2	5	-8	-5
Cc1cccc(C)c1-n1nnnc1C(c1cccc2ccccc12)N1CCN(C/C=C/c2ccccc2)CC1 (stereo not given)	9	.	.	.	36
COc1ccc(C=NNC(=O)CCCCC(=O)NN=Cc2ccc(OC)cc2)cc1	11	.	6	.	13
Cc1cc(NCc2ccccn2)n2nc(C)c(-c3ccc(Cl)cc3)c2n1	21	1	51*	-8	-3
Cc1cccc(Nc2nc(-c3sc(C)nc3C)cs2)c1	6	-1	-10	-3	57*
Cc1cccc(C)c1NC(=O)c1nc(S(=O)(=O)Cc2ccccc2)ncc1Cl	54*	-8	55*	-4	30
CCOC(=S)SCC(=O)Nc1nc(-c2ccc(Br)cc2)cs1	2	-3	-25	18	69*
COc1cc(CN2C[C@@H](CO)O[C@@H](n3cnc4c(N5CCN(C)CC5)ncnc43)C2)cc(OC)c1OC	1	.	.	.	-8
CCCCC[C@@H](C)N1C[C@H](COCc2ccccc2)Oc2cc(N3CCC[C@H]3C(N)=O)ccc2S1(=O)=O	1	.	.	.	15
CC(=NNC(=S)N1CCCCCC1)c1cccc2cccnc12	36	.	91*	.	-9
SMILES	CXCR6 inh	APJ ag	CCR6 antagonist	APJ antag	EBI2 antag
NC(=O)C1(Nc2ccccc2)CCCC1	4	.	1	.	-3
O=C(Nc1ccc(S(=O)(=O)N2CCCCC2)cc1)c1ccncc1	-8	9	58*	0	-7
COc1ccc(Nc2c([N+](=O)[O-])ccc3c2=NC2(CCCCC2)N=3)cc1	-3	-1	10	-20	61*
CCCCn1c(SCC(=O)NCc2ccco2)nc2ccccc2c1=O	4	0	9	16	12
COC(=O)[C@@]1(Sc2ccc(C)cc2)CC(=O)N[C@@H]1c1ccco1	-1	.	.	.	-6
C/C(Cl)=C\Cn1c(O)c(N=NC(N)=S)c2cc(Br)ccc21	34	-9	55*	34	10
Cc1ccc(-c2nc3cnccn3c2Nc2c(C)cccc2C)o1	31	2	67*	-16	5
COc1ccccc1CN(CC(=O)NCc1ccco1)C(=O)CNS(=O)(=O)c1ccccc1	-5	-4	61*	8	3
O=C1C=C(c2cccc3c2sc2ccccc23)C[C@@H](c2ccc(F)cc2)C1	-5	-4	9	-3	67*
CCOC(=O)COc1ccc2ccccc2c1/C=C/[N+](=O)[O-]	17	.	75*	.	21
CC(C)CCN1C(=O)c2ccccc2C1c1nnnn1C(C)C (stereo not given)	0	.	.	.	4
COc1ccc(S(=O)(=O)N(CC(C)C)C2CCS(=O)(=O)C2)cc1OC (stereo not given)	-5	-2	6	0	-4
CCOC(=O)C1=C(C)NC(c2cccs2)C(=O)N1 (stereo not given)	-1	-2	-6	4	-6
CCCCn1nc(C(=O)N(C)CC(=O)Nc2ccc(F)c(F)c2F)ccc1=O	1	-2	12	1	-13
O=C1C=C(c2ccc(-c3ccccc3)cc2)C[C@@H](c2ccc(F)cc2)C1	4	-3	11	2	24
COc1ccc(S(=O)(=O)N2CCC[C@H]2C(=O)N2CCC[C@H]2C(=O)N[C@@H](C)c2ccccc2)cc1C	-5	.	.	.	-12
O=[N+]([O-])c1ccc(N/N=C/c2ccc(O)c(O)c2O)c(S(=O)(=O)N2CCOCC2)c1	7	-5	51*	15	12
CN(C)CCCN(C(=O)CCc1ccccc1)c1nc2ccc(Br)cc2s1	-5	5	53*	11	-16
COc1ccc(C(O)CNc2ccc(C)cc2)cc1 (stereo not given)	1	14	15	-16	66*
Cc1ccc(O)c(C2=NNC(c3ccc(Cl)cc3)C2)c1 (stereo not given)	17	-4	18	70*	2
CCOC(=O)c1c(N)sc(N)c1C(=O)OCC	17	-12	23	61*	12
CN(C)C(CNc1ccc(C(F)(F)F)cn1)c1ccccc1 (stereo not given)	1	-2	63*	-10	-9
O=c1[nH]c(C2CCN(S(=O)(=O)Cc3ccccc3)CC2)nc2c1nnn2Cc1ccccc1	4	1	12	4	-11
COc1ccc(NS(=O)(=O)c2cccc(C(=O)NNC(=O)CNC(=O)c3ccccc3F)c2)cc1	-2	1	-6	16	-10
COc1ccc(N2C(=O)CC(Sc3ncn[nH]3)C2=O)c(OC)c1 (stereo not given)	-4	4	79*	9	-2
CC1CC(C)(C)NC(=S)N1CCCC(=O)Nc1ccc2c(c1)OCCO2 (stereo not given)	2	2	4	-1	0
COc1cccc(N=CNc2cccc(OC)c2)c1	0	.	-2	.	-9
COCCNC(=O)C1(C)CCN(Cc2noc(-c3c(C)noc3C)n2)C1 (stereo not given)	5	.	.	.	-9
O=C(CCOc1ccccc1)OCC(=O)c1cc2ccccc2o1	29	-10	85*	36	-8
